The list is not random: actives were taken first. Their share in the collection is about 3.2%.
ABHD4 inh: inhibits mouse alpha/beta hydrolase domain 4; inhibition, % at 8.92 µM; 370,000 compounds, 0.54% hits; purified mABHD4, FP-Rh probe fluorescence polarization; Q8VD66;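 active means inhibition exceeding the mean over every tested compound plus 3 SD, cut at about 30% in these data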
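Test system: mABHD4 protein; Read-out basis: % inhibition; Incubation: 45 min + 60 min at 25 °C; Repeats: single replicate; Technique: fluorescence polarization with parallel and perpendicular emission, 525/598 nm; Compound: 8.92 µM, single dose; Benchmarks: full inhibition S159A mutant plus DMSO, zero as sample-well median.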
rCAG binder: binds r(CAG) RNA repeats. r(CAG) RNA repeat, TO-PRO-1 dye displacement fluorescence. inhibition, % at 3 µM. 370,000 compounds, 1.3% hits. AID 651821;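 active means inhibition above the plate cutoff, the mean of all test compounds on that plate plus 3 SD, cut at about 35% in these data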;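 further: higher means more dye released from RNA so lower well fluorescence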
PRMT1 inh: blocks human protein arginine methyltransferase 1; Q99873; inhibition, % at 2.79 µM; recombinant PRMT1, activity-based probe fluorescence polarization; 370,000 compounds, 1.3% hits;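 active means inhibition above about 21% made by adding two undisclosed values, limit read from the data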
LEDGF integ inh: blocks HIV-1 LEDGF/p75-dependent DNA integration; TR-FRET IN-LEDGF/p75 DNA integration, Eu/Cy5; inhibition, % at 3.7 µM; 370,000 compounds, 0.64% hits;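 active means inhibition above the screen-wide mean plus 3 SD, cut at about 13% in these data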;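 further: signal is the Cy5 over europium emission ratio at 671 and 618 nm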
HTRA1 inh: inhibitors of human serine peptidase HTRA1. Q92743. recombinant HTRA1, FP-rhodamine activity-based probe, fluorescence polarization. inhibition, % at 5.96 µM. 340,000 compounds, 0.5% hits; in the data active means inhibition above about 36%
Target sequence (Q92743 whole entry, looked up): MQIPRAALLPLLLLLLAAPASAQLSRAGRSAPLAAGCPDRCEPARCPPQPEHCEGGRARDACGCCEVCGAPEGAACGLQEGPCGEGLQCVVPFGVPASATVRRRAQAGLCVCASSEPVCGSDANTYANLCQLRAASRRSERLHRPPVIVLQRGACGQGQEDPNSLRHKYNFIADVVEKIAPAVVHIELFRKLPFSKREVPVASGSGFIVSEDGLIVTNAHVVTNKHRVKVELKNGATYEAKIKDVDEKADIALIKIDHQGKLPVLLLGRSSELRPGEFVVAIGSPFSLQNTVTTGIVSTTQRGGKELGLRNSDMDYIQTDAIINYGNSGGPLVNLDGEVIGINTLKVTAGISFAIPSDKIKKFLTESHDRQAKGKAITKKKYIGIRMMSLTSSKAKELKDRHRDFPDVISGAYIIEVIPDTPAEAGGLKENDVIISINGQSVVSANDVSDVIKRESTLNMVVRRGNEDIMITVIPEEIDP
DAGLB inh: blocks human DAGLB lipase activity; HEK293T DAGLB membrane lysate, EnzChek fluorogenic substrate; inhibition, % at 5.17 µM; 340,000 compounds, 0.059% hits; AID 504411; in the data active means inhibition above about 34%
PRMT1 confirm: confirmation of human PRMT1 inhibitors. shares compounds with PRMT1 inh. recombinant His-PRMT1, activity-based probe fluorescence polarization. 3,300 compounds, 42% hits. AID 687036. inhibition, % at 2.79 µM;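 active means mean inhibition across replicates above the hit cutoff derived for the earlier primary screen, cut at about 22% in these data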
ABHD4 confirm: ABHD4 (mouse) inhibition, FP confirmation; purified mABHD4, FP-Rh probe fluorescence polarization; AID 720658; inhibition, % at 8.92 µM; shares compounds with ABHD4 inh; 1,800 compounds, 55% hits;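 active means mean inhibition across replicates above the hit cutoff set in the primary screen, cut at about 30% in these data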
IN multimer act: HIV-1 integrase multimerization activation, counter-screen; shares compounds with LEDGF integ inh; TR-FRET HIV-1 integrase multimerization, biochemical; activation, % at 7.7 µM; 2,000 compounds, 17% hits; in the data active means activation above about 8.9%
TR-FRET interf: TR-FRET optical interference, LEDGF/p75 integration counter-screen | 2,000 tested, under 10 active | shares compounds with LEDGF integ inh | inhibition, % at 7.7 µM | TR-FRET optical interference counterscreen, HIV-1 IN multimerization;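 active means inhibition above the mean over all tested compounds plus 3 SD, which no compound reached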
LEDGF integ conf: LEDGF/p75-dependent HIV-1 integration inhibition, confirmation | shares compounds with LEDGF integ inh | TR-FRET LEDGF/p75-dependent HIV-1 integration, biochemical | inhibition, % at 3.7 µM | 2,000 compounds, 36% hits | AID 1053136; in the data active means inhibition above about 14%
Each line names hits and unclear results; the compound was inactive in the other large screens (follow-up assays come after a bar, where shown).

COCc1cn(-c2cccc(-c3noc4c3C(=O)N(CC(=O)N3CCOCC3)CC4)c2)nn1	ABHD4 inh 32 (no result: HTRA1 inh, DAGLB inh) | ABHD4 confirm inactive
O=C(O)c1cccc(Nc2nc(-c3cc4ccccc4oc3=O)cs2)c1	ABHD4 inh 30 | ABHD4 confirm 49
O=C(O)c1ccccc1C(=O)c1ccc(Cl)cc1	none
CC(=O)Oc1ccc(C(=O)OCC(=O)c2c(N)n(C)c(=O)n(C)c2=O)cc1OC(C)=O	ABHD4 inh 46 | ABHD4 confirm inactive
Cc1ccc(/C=C/C(=O)Nc2cccc3cccnc23)o1	PRMT1 inh 59.0, LEDGF integ inh 14.4 | PRMT1 confirm 22.7 | IN multimer act inactive | TR-FRET interf inactive | LEDGF integ conf inactive
O=C(O)c1cccnc1SC1CC(=O)N(c2ccccc2)C1=O (configuration not stated)	none
O=C(O)/C=C/C(=O)Nc1ccc(O)cc1	ABHD4 inh 37, LEDGF integ inh 14 | ABHD4 confirm inactive
COc1cccc(S(=O)(=O)N(C)C[C@H]2OCc3cn(nn3)CCCC(=O)N([C@H](C)CO)C[C@@H]2C)c1	none
CCN(CC)CCOc1c(C)cccc1Cl	none
Cc1ccc(S(=O)(=O)N/N=C/c2ccc(O)c(O)c2)cc1[N+](=O)[O-]	ABHD4 inh 40 | ABHD4 confirm inactive
COc1ccc2c(c1)c1nc3n(c(=O)c1n2CC(=O)Nc1cc(C)[nH]n1)CCS3	none (no result: HTRA1 inh, DAGLB inh)
NC(=S)N/N=C1\c2ccccc2-c2c(C(=O)O)cccc21	ABHD4 inh 42 | ABHD4 confirm 47
N#CC1=C(N)C(C#N)(C#N)[C@H](c2ccoc2)[C@H]2CN(Cc3ccccc3)CC=C12	ABHD4 inh 31.5, PRMT1 inh 33.2, LEDGF integ inh 19.2 | PRMT1 confirm inactive | ABHD4 confirm inactive | IN multimer act inactive | TR-FRET interf inactive | LEDGF integ conf inactive
CC1(C)CC(=O)C=C(Nc2cccc(F)c2)C1	none
Oc1ccc(-c2n[nH]c(=S)n2Cc2ccco2)cc1	none
O=C(NCc1ccccc1)C1CC(=O)N(c2ccc(OCC(=O)N3CCCC3)cc2)C1 (configuration not stated)	none
COCCN(CCOC)Cc1c(O)ccc2c1O/C(=C\c1ccco1)C2=O	PRMT1 inh 30.8, LEDGF integ inh 41.1 | PRMT1 confirm 27.4 | IN multimer act 23.8 | TR-FRET interf inactive | LEDGF integ conf 22.3
CC(Oc1ccc2c(-c3ccccc3)cc(=O)oc2c1)C(=O)N[C@H](Cc1c[nH]c2ccccc12)C(=O)O (some centres not stated)	none
C=CCSC1=C(C#N)C(c2ccccc2OC)CC(=O)N1 (configuration not stated)	none
CCc1noc(C)c1C(=O)N(C)CC(=O)Nc1ccc(Br)cc1C	ABHD4 inh 41 | ABHD4 confirm inactive
O=C1/C(=C/c2ccco2)Oc2c1ccc(O)c2CN1CCCCC1	PRMT1 inh 34.6, LEDGF integ inh 22.4 | PRMT1 confirm 46.6 | IN multimer act 12.9 | TR-FRET interf inactive | LEDGF integ conf 23.2
Cc1nn(CC2CC2)c(=O)n1-c1ccc(Cl)cc1	none

High-throughput results deposited in PubChem by The Scripps Research Institute Molecular Screening Center.
